Columns and labels:
[1] = target: T1, human DUB UCHL3 (Homo sapiens, UniProt P15374); test: Cross-reactivity against purified DUB; assay type: biochemical; conditions: purified enzyme, Figure S4
T1 sequence (P15374 1-230): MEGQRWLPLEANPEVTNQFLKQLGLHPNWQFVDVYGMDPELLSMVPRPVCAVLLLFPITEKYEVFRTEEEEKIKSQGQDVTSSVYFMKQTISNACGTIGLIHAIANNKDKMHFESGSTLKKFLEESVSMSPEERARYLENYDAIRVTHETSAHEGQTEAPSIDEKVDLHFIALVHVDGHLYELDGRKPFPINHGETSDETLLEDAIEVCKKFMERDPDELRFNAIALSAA

[2] = test system: ΔNhSENPs1, 2, 5, 6 and 7; test: Fluorogenic substrate screen against the panel of recombinant hSENPs; assay type: biochemical, human; conditions: 50μM inhibitor, 1 hour preincubation, heat map Figure 4
Outline: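 Recombinant N-terminally truncated hSENPs were preincubated 1 h at 37 °C with 50 μM inhibitor in 50 mM Tris pH 8.0, 20 mM NaCl, 10 mM DTT. The enzyme level is given only for hSENP1, at 2 μM final. Then 100 nM Ac-QTGG-AFC (SENP1, 2, 5) or Ac-LRGG-AFC (SENP6, 7) was added. AFC release was read at 405/510 nm, 37 °C. Slope (RFU/min) was taken relative to DMSO (100%), averaging independent triplicates.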

[3] = target: T2, human SENP8 (Homo sapiens, UniProt Q96LD8); test: Cross-reactivity against purified deNEDDylase; assay type: biochemical; conditions: purified enzyme, Figure S4
T2 sequence (Q96LD8 1-212): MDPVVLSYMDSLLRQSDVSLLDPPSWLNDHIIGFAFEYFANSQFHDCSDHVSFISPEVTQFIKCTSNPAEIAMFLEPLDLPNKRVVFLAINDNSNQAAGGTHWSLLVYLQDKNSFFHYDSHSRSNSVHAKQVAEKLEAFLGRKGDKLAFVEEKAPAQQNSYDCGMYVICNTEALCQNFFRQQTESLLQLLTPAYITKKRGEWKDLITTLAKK

[4] = test system: PfSENP1; conditions: P. falciparum lysates; ref Ponder et al. Submitted; cited from earlier work
[5] = target: T3, endogenous SENP6 (Homo sapiens, UniProt Q9GZR1); test: Cell lysate treatment, competition of HA-SUMO2vme labeling; assay type: binding; conditions: treatment of cell lysates
T3 sequence (Q9GZR1 1-1112): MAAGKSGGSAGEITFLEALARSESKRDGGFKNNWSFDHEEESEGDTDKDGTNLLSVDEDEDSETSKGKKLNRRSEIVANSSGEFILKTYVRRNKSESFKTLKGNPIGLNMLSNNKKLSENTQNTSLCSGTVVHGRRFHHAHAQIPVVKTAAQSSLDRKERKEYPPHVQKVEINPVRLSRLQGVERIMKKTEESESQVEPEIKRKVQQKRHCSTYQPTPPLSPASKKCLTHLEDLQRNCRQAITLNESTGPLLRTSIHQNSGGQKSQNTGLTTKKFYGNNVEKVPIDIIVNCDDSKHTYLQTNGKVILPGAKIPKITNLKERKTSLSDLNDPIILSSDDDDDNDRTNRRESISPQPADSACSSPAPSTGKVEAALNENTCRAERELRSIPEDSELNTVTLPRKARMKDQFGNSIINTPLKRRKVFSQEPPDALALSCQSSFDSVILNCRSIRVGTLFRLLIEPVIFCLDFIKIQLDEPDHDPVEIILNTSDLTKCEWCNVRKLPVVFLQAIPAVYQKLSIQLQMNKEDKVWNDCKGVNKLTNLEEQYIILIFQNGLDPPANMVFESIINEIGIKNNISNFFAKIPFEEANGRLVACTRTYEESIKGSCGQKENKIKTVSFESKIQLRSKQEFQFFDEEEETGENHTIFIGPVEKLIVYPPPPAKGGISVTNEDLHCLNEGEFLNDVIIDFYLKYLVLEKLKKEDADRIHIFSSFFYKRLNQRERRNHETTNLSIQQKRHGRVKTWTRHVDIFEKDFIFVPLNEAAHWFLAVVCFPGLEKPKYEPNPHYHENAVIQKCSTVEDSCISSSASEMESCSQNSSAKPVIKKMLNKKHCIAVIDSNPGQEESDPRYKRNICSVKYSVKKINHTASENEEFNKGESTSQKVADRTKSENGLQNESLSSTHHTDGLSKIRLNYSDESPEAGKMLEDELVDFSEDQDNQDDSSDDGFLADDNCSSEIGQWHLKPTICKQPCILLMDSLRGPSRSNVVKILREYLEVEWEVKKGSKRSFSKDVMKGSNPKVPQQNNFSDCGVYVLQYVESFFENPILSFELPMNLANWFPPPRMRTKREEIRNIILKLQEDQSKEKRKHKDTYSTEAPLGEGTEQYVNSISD

[6] = test system: DUBs in HEK293 cell lysates; test: Competition of HA-Ubvme probe labeling in HEK293 cell lysates; assay type: binding, human; conditions: Figure S4
[7] = target: T4, endogenous SENP1 (Homo sapiens, UniProt Q9P0U3); test: Cell lysate treatment, competition of HA-SUMO2vme labeling; assay type: binding; conditions: treatment of cell lysates
T4 sequence (Q9P0U3 1-644): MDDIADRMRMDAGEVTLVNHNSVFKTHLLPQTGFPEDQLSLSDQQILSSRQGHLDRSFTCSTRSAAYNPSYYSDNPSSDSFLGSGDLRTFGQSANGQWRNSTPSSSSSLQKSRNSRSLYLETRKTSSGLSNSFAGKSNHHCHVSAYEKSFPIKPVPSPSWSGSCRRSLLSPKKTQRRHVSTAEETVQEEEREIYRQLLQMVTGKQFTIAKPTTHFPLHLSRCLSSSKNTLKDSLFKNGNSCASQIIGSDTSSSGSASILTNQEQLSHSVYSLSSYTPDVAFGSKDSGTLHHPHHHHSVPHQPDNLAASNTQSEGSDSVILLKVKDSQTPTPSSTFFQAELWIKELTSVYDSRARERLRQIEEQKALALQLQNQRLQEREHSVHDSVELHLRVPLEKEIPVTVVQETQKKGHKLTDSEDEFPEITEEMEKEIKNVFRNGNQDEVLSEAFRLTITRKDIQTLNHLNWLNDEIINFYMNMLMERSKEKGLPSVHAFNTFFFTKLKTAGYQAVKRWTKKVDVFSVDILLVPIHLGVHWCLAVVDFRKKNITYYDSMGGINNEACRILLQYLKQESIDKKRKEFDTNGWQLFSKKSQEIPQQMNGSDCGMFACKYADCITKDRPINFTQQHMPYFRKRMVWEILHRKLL

[8] = target: T5, ΔNhSENP1 (Homo sapiens, UniProt Q9P0U3); test: ProSUMO processing; assay type: biochemical; conditions: 100nM ΔNhSENP1, 0–100μM compound, 30 min pre-treatment
T5 sequence (Q9P0U3 450-613 limits assumed): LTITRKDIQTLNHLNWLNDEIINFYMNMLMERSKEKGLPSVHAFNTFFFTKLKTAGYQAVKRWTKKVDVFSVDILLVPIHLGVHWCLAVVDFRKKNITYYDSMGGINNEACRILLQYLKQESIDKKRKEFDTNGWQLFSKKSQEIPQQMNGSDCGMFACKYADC
Outline: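 ΔNhSENP1 (100 nM) was pretreated with inhibitor for 30 min in 50 mM Tris pH 7.4, 5 mM NaCl, 5 mM DTT (37 °C in methods, room temperature in legend). It then cleaved recombinant hSUMO1 carrying its full pro-sequence and a C-terminal His6 tag for 1 h at 37 °C. Loss of the pro-region and tag was scored as a band shift on SDS-PAGE with Gelcode Blue stain, beside a substrate-only lane.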

[9] = Stability of the epoxide in aqueous media; assay type: physicochemical; conditions: relative to aza-aspartic acid epoxides

| Structure (SMILES) | activity against UCHL3 [1] | relative inhibitor potency in the fixed concentration screen [2] | activity against hSENP8 [3] | further results |
| --- | --- | --- | --- | --- |
| C[C@H](O)C(NC(=O)[C@H](CCC(N)=O)NC(=O)Cc1ccc(O)c([N+](=O)[O-])c1)C(=O)NCC(=O)NCC(=O)COC(=O)c1c2ccccc2cc2ccccc12 (some centres unmarked) [VEA499] | only activity against hSENP8 | substantially more potent than the tripeptide (VEA498) equivalent | only activity against hSENP8 | – |
| O=C(O)CN(NC(=O)c1ccc(CNC(=O)c2cccc(C(=O)O)c2)cc1)C(=O)[C@H]1O[C@@H]1C(=O)N(Cc1cccc2ccccc12)Cc1cccc2ccccc12 [JCP666] | – | – | – | potency against parasite SENP [4]: effectively blocked PfSENP activity |
| CC(C)C[C@H](NC(=O)Cc1ccc(O)c([N+](=O)[O-])c1)C(=O)N[C@@H](CCCN=C(N)N)C(=O)NCC(=O)NCC(=O)COC(=O)c1c2ccccc2cc2ccccc12 [VEA561] | only activity against hSENP8 | most potent towards hSENP6 and hSENP7 | only activity against hSENP8 | – |
| O=C(CNC(=O)c1ccc(CNC(=O)c2cccc(C(=O)O)c2)cc1)COC(=O)c1c2ccccc2cc2ccccc12 [VEA401] | – | – | – | block of endogenous SENP6 labeling by HA-SUMO2vme probe [5]: not able to find conditions in which we could treat cell lysates with VEA401 and block labeling of endogenous SENP1 or SENP6; block of DUB labeling by HA-Ubvme probe [6]: did not block labeling of DUBs; block of endogenous SENP1 labeling by HA-SUMO2vme probe [7]: not able to find conditions in which we could treat cell lysates with VEA401 and block labeling of endogenous SENP1 or SENP6 |
| O=C(O)c1cccc(C(=O)NCc2ccc(C(=O)NNC(=O)[C@H]3O[C@@H]3C(=O)N(Cc3cccc4ccccc34)Cc3cccc4ccccc34)cc2)c1 [VEA260] | virtually no activity against either enzyme | – | virtually no activity against either enzyme | activity in ProSUMO processing assay [8]: retained full activity against hSENP1; stability of the compound [9]: more stable compound |
